The values below come from ChEMBL document CHEMBL3779855, “In vitro screening of 2-(1H-imidazol-1-yl)-1-phenylethanol derivatives as antiprotozoal agents and docking studies on Trypanosoma cruzi CYP51” (Eur J Med Chem, 2016).

Bounds are passed on as bounds.

One data set deals with Leishmania infantum. Briefly: Antiparasitic activity against amastigote stage of Leishmania infantum MHOM/MA-BE/67 infected in mouse peritoneal macrophages after 5 days by Giemsa staining based microscopic analysis. The class given is functional, organism-based. The note with it: MHOM/MA-BE/67, 120 h.
The test system of a further data set is MRC5. The experiment in a line: Cytotoxicity against human MRC5 cells assessed as cell viability after 4 to 7 days by Alamar Blue staining based fluorometric analysis. On the technique in general: The colour change of resazurin is a common sign of viable cells or microbes.
Data set [1] has as its system Trypanosoma cruzi. Briefly: Antiparasitic activity against nifurtimox-sensitive amastigote stage of Trypanosoma cruzi tulahuen CL2 infected in human MRC5 cells. The class given is functional, organism-based.
Another data set deals with Plasmodium falciparum. The experiment in a line: Antiparasitic activity against chloroquine-resistant erythrocytic stage of Plasmodium falciparum K1 infected in […] after 72 hrs by NBT staining based spectroscopic analysis. The class given is functional, organism-based. The note with it: K1, 72 h.
Data set [2] can be described thus: Selectivity index, ratio of IC50 for human MRC5 cells to IC50 for nifurtimox-sensitive amastigote stage of Trypanosoma cruzi tulahuen CL2 infected in human MRC5 cells. Type of data set: toxicity, cell-based. The note with it: read-out: Ratio IC50.
Data set [3] concerns Trypanosoma brucei rhodesiense. Briefly: Antiparasitic activity against suramin-sensitive trypomastigote stage of Trypanosoma brucei rhodesiense squib-427 infected in human MRC5 cells after 4 days by Alamar blue staining based fluorimetric analysis. Type of data set: functional, organism-based. The note with it: squib-427, 96 h.
In data set [4] the test system is Trypanosoma cruzi. Briefly: Potency index, ratio of benznidazole IC50 to compound IC50 for nifurtimox-sensitive amastigote stage of Trypanosoma cruzi tulahuen CL2 infected in human MRC5 cells. The class given is functional.
Data set [5] can be described thus: Metabolic stability in human liver microsomes at 50 uM after 60 mins by LC-UV-MS analysis in the presence of NADPH-generating system. The class given is ADME. The note with it: read-out: Stability. In short, it runs like this:
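Test compound at 50 μM in pH 7.4 phosphate buffer with 2% DMSO, incubated at 37°C for 60 min with human liver microsomal protein and an NADPH-generating system. The reaction was then stopped, and parent drug and metabolites were measured by LC-UV-MS.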
On the technique in general: Liver microsomes are vesicles of endoplasmic reticulum, rich in cytochrome P450 enzymes.

Take `O=C(Nc1ccc(N2CCN(C(=O)c3ccco3)CC2)cc1)O[C@H](Cn1ccnc1)c1ccc(F)cc1`: the IC50 in the data set with Leishmania infantum was more than 64 µM; in the data set with MRC5 it was 37.5 µM; with Trypanosoma cruzi [1] it was 0.13 µM; with Plasmodium falciparum it was 5.2 µM; in data set [3], more than 64 µM. In addition, the selectivity ratio in data set [2] came to 288.

In the case of `O=C(Nc1ccc(N2CCN(C(=O)c3ccco3)CC2)cc1)O[C@@H](Cn1ccnc1)c1ccc(F)cc1`, the IC50 in the data set with Leishmania infantum is more than 64 µM; with MRC5, 26.5 µM; in the data set with Trypanosoma cruzi [1], 1.72 µM; in the data set on Plasmodium falciparum, 4 µM; in data set [3], more than 64 µM. Further, in data set [2], the selectivity ratio was found to be 15.4.

`O=C(O[C@H](Cn1ccnc1)c1ccc(Cl)cc1)N1CCN(c2ccc([N+](=O)[O-])cc2)CC1`: the IC50 is 12.7 µM in the data set on Leishmania infantum; 8.5 µM in the data set with MRC5; 1.32 µM in the data set on Trypanosoma cruzi [1]; 1.5 µM in the data set on Plasmodium falciparum; more than 64 µM in data set [3]. In data set [2], the selectivity ratio worked out at 6.4.

Regarding `O=C(O[C@@H](Cn1ccnc1)c1ccc(F)cc1)c1ccc(-c2ccccc2)cc1`, the IC50 in the data set on Leishmania infantum was more than 64 µM; in the data set with MRC5, more than 64 µM; in the data set with Trypanosoma cruzi [1], 1.8 µM; in the data set with Plasmodium falciparum it was 2.3 µM; in data set [3], more than 64 µM. Further, the selectivity ratio in data set [2] was more than 35.6.

Take `O=C(O[C@@H](Cn1ccnc1)c1ccc(F)cc1)N1CCN(c2ccc([N+](=O)[O-])cc2)CC1`: the IC50 was determined as 20.3 µM in the data set on Leishmania infantum; 8.7 µM in the data set with MRC5; 1.23 µM with Trypanosoma cruzi [1]; 1.2 µM in the data set with Plasmodium falciparum; 32.2 µM in data set [3]. Further, in data set [2], the selectivity ratio stood at 7.

Regarding `O=C(O[C@H](Cn1ccnc1)c1ccc(F)cc1)c1ccc(-c2ccccc2)cc1`, the IC50 in the data set with Leishmania infantum was 34.6 µM; in the data set on MRC5, 8 µM; in the data set on Trypanosoma cruzi [1], 0.49 µM; in the data set on Plasmodium falciparum, 2 µM; in data set [3], 33.7 µM. Further, the selectivity ratio in data set [2] was 16.3.

For the compound `O=C(O[C@@H](Cn1ccnc1)c1ccc(Cl)cc1)c1ccc(-c2ccccc2)cc1`, the IC50 with Leishmania infantum is more than 64 µM; in the data set with MRC5, 7.8 µM; with Trypanosoma cruzi [1], 0.2 µM; with Plasmodium falciparum, 2 µM; in data set [3], 32.4 µM. Moreover, the selectivity ratio in data set [2] was determined as 39.

For the compound `O=C(O[C@@H](Cn1ccnc1)c1ccc(Cl)cc1)N1CCN(c2ccc([N+](=O)[O-])cc2)CC1`, the IC50 in the data set on Leishmania infantum turned out to be 12.7 µM; in the data set on MRC5, 8.7 µM; with Trypanosoma cruzi [1] it was 1 µM; with Plasmodium falciparum, 2.2 µM; in data set [3] it was 32.2 µM. In addition, the selectivity ratio in data set [2] stood at 8.7.

For `O=C(O[C@H](Cn1ccnc1)c1ccc(Cl)cc1)c1ccc(-c2ccccc2)cc1`, the IC50 in the data set on Leishmania infantum worked out at 32 µM; with MRC5 it was 8.2 µM; in the data set with Trypanosoma cruzi [1] it was 0.56 µM; in the data set on Plasmodium falciparum, 2.1 µM; in data set [3], 30.1 µM. Moreover, the selectivity ratio in data set [2] worked out at 14.6.

In the case of `O=C(O[C@H](Cn1ccnc1)c1ccc(F)cc1)N1CCN(c2ccc([N+](=O)[O-])cc2)CC1`, the IC50 with Leishmania infantum is more than 64 µM; in the data set with MRC5, 8.2 µM; with Trypanosoma cruzi [1] it was 5.44 µM; in the data set on Plasmodium falciparum it was 1.3 µM; in data set [3] it was more than 64 µM. Moreover, the selectivity ratio in data set [2] amounted to 1.5.

`O=C(OC(Cn1ccnc1)c1ccc(F)cc1)c1ccc(-c2ccccc2)cc1` (racemic): the IC50 in the data set with Leishmania infantum came to 32.2 µM; in the data set with MRC5, 7.8 µM; in the data set with Trypanosoma cruzi [1], 0.71 µM; in the data set with Plasmodium falciparum, 0.6 µM; in data set [3], 32.2 µM. Further, the selectivity ratio in data set [2] was determined as 10.9.

Regarding `O=C(OC(Cn1ccnc1)c1ccc(Cl)cc1)c1ccc(-c2ccccc2)cc1` (racemic), the IC50 was 12.7 µM with Leishmania infantum; 7.2 µM in the data set on MRC5; 0.48 µM in the data set on Trypanosoma cruzi [1]; 1.9 µM with Plasmodium falciparum; 32.4 µM in data set [3]. Besides, the selectivity ratio in data set [2] turned out to be 15.

In the case of `O=C(OC(Cn1ccnc1)c1ccc(Cl)cc1)N1CCN(C(=O)c2ccco2)CC1` (racemic), the concentration for half-maximal inhibition (IC50) in the data set on Leishmania infantum is more than 64 µM; with MRC5 it was more than 64 µM; in the data set on Trypanosoma cruzi [1] it was 5.84 µM; in the data set with Plasmodium falciparum, 10.7 µM; in data set [3], more than 64 µM. In addition, the selectivity ratio in data set [2] was more than 10.9.

With `O=C(OC(Cn1ccnc1)c1ccc(F)cc1)N1CCN(c2ccc([N+](=O)[O-])cc2)CC1` (racemic), the IC50 with Leishmania infantum worked out at 27.2 µM; in the data set on MRC5, 15.5 µM; in the data set on Trypanosoma cruzi [1], 1.68 µM; with Plasmodium falciparum it was 2.6 µM; in data set [3] it was 27.2 µM. In addition, the selectivity ratio in data set [2] was 9.2.

With `O=C(OC(Cn1ccnc1)c1ccc(Cl)cc1)N1CCN(c2ccc([N+](=O)[O-])cc2)CC1` (racemic), the IC50 came out at 8 µM in the data set with Leishmania infantum; 8.2 µM with MRC5; 0.87 µM in the data set with Trypanosoma cruzi [1]; 2.4 µM in the data set with Plasmodium falciparum; 8 µM in data set [3]. In addition, in data set [2], the selectivity ratio came out at 9.4.

`CCS(=O)(=O)N1CCN(c2ccc(NC(=O)OC(Cn3ccnc3)c3ccc(F)cc3)cc2)CC1` (racemic): the IC50 with Leishmania infantum was 38 µM; with MRC5, more than 64 µM; in the data set with Trypanosoma cruzi [1], 0.04 µM; in the data set on Plasmodium falciparum, 17.2 µM; in data set [3] it was more than 64 µM. For the same compound, the “Ratio IC50” value in the data set with Trypanosoma cruzi [4] worked out at 50. In data set [5], the remaining at 1 h, 50 µM turned out to be 99%. The selectivity ratio in data set [2] is more than 1600.

In the case of `O=C(Nc1ccc(N2CCN(C(=O)c3ccco3)CC2)cc1)OC(Cn1ccnc1)c1ccc(F)cc1` (racemic), the IC50 with Leishmania infantum is 28.9 µM; with MRC5, 26.4 µM; in the data set on Trypanosoma cruzi [1], 0.79 µM; with Plasmodium falciparum, 4 µM; in data set [3], 32.9 µM. Moreover, the remaining at 1 h, 50 µM in data set [5] amounted to 99%. The selectivity ratio in data set [2] was found to be 33.4.

For `O=C(OC(Cn1ccnc1)c1ccc(-c2ccccc2)cc1)c1ccc(-c2ccccc2)cc1` (racemic), the IC50 came to 8 µM in the data set on Leishmania infantum; 8.8 µM in the data set with MRC5; 2.72 µM with Trypanosoma cruzi [1]; 7.7 µM in the data set with Plasmodium falciparum; 29.1 µM in data set [3]. Also, the selectivity ratio in data set [2] was 3.2.

Compound `O=C(Cn1ccnc1[N+](=O)[O-])NCc1ccccc1` [BENZNIDAZOLE] came in with an IC50 with Trypanosoma cruzi [1] of 1.95 µM.

The compound `CCCCCCCCCCCCCCCCOP(=O)([O-])OCC[N+](C)(C)C` [MILTEFOSINE] came in with an IC50 in the data set on Leishmania infantum of 10.4 µM.

In turn, `Cc1ccc(C(=O)Nc2ccc(S(=O)(=O)O)c3cc(S(=O)(=O)O)cc(S(=O)(=O)O)c23)cc1NC(=O)c1cccc(NC(=O)Nc2cccc(C(=O)Nc3cc(C(=O)Nc4ccc(S(=O)(=O)O)c5cc(S(=O)(=O)O)cc(S(=O)(=O)O)c45)ccc3C)c2)c1` [SURAMIN] gave an IC50 in data set [3] of 0.02 µM.

`CC/C(=C(\c1ccccc1)c1ccc(OCCN(C)C)cc1)c1ccccc1` [TAMOXIFEN]: in the data set on MRC5, the half-inhibitory concentration (IC50) was 10.9 µM.

Broadly, the IC50 is the concentration at which inhibition is half-maximal.
